Experimental data: ChEMBL document CHEMBL4130623, “Discovery of Highly Potent Pinanamine-Based Inhibitors against Amantadine- and Oseltamivir-Resistant Influenza A Viruses” (J Med Chem, 2018)
Activity calls are given as the source filed them. No cut-off for these calls is given here.

Legend:
Format in all cases: functional, organism-based
Influenza A virus [1] = experiment: Antiviral activity against Influenza A virus (A/WSN/33) by CCK-8 reagent based assay; conditions: A/WSN/1933(H1N1)
Influenza A virus [2] = experiment: Antiviral activity against Influenza A virus (A/HK/68) by CCK-8 reagent based assay
Influenza A virus [3] = experiment: Antiviral activity against Influenza A virus (A/Guangzhou/GIRD/07/2009 (H1N1)) infected in MDCK cells assessed as reduction in virus-induced cytopathic effect at less than cytotoxic MCC level after 48 hrs by microscopic analysis
Influenza A virus [4] = experiment: Antiviral activity against Influenza A virus (A/Guangzhou/GIRD/07/2009 (H1N1)) infected in MDCK cells assessed as reduction in virus-induced cytopathic effect after 48 hrs by microscopic analysis
How it was run: (§1)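 MDCK monolayers (5×10^4 cells/well, grown 24 h) were rinsed twice, infected with 100 TCID50 virus for 2 h at 37 °C in 5% CO2, and the inoculum was removed. Two-fold serial compound dilutions in DMEM with 1.5 µg/mL trypsin were added and incubated 48 h at 34 °C. CPE percentage was scored by microscope and EC50 fitted by non-linear regression.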

Influenza A virus [5] = experiment: Antiviral activity against Influenza A virus (A/WSN/33 (H1N1)) infected in MDCK cells assessed as reduction in virus-induced cytopathic effect after 48 hrs by microscopic analysis; conditions: A/WSN/1933(H1N1); how it was run: as §1
Influenza A virus [6] = experiment: Antiviral activity against Influenza A virus (A/PR/8/34 (H1N1)) infected in MDCK cells assessed as reduction in virus-induced cytopathic effect after 48 hrs by microscopic analysis; conditions: A/Puerto Rico/8/1934(H1N1); how it was run: as §1
Influenza A virus [7] = experiment: Antiviral activity against Influenza A virus (A/HK/68(H3N2)) infected in MDCK cells assessed as reduction in virus-induced cytopathic effect after 48 hrs by microscopic analysis; how it was run: as §1
Influenza A virus [8] = experiment: Antiviral activity against Influenza A virus (A/duck/HK/Y280/97 (H9N2)) infected in MDCK cells assessed as reduction in virus-induced cytopathic effect after 48 hrs by microscopic analysis; how it was run: as §1
Influenza A virus [9] = experiment: Antiviral activity against Influenza A virus (A/duck/Guangdong/1/1996 (H7N3)) infected in MDCK cells assessed as reduction in virus-induced cytopathic effect after 48 hrs by microscopic analysis; how it was run: as §1
H3N2 subtype = experiment: Antiviral activity against Influenza A virus (A/Aichi/2/68 (H3N2)) infected in MDCK cells assessed as reduction in virus-induced cytopathic effect after 48 hrs by microscopic analysis; conditions: A/Aichi/2/1968(H3N2); how it was run: as §1

Structure (SMILES)	Activity (Influenza A virus [1])	Activity (Influenza A virus [2])	inhibition (Influenza A virus [3])	EC50 (Influenza A virus [4]) [µM]	further results
Cc1ccsc1CN[C@@H]1C[C@H]2C[C@@H]([C@H]1C)C2(C)C	Active	Active	inactive		
Cc1csc(CN[C@@H]2CC3CC([C@H]2C)C3(C)C)n1 (single isomer, unassigned)	Active	Active		75	
C[C@@H]1C2CC(C[C@H]1NCc1sccc1C1CCCC1)C2(C)C (single isomer, unassigned)				0.69	
Cc1csc(CN[C@@H]2CC3CC([C@H]2C)C3(C)C)c1 (single isomer, unassigned)	Active	Active		0.2	
C=Cc1ccsc1CN[C@@H]1CC2CC([C@H]1C)C2(C)C (single isomer, unassigned)	Active	Active		1.82	
C[C@@H]1C2CC(C[C@H]1NCc1ccsc1)C2(C)C (single isomer, unassigned)	Active	Active		28.6	
C[C@@H]1C2CC(C[C@H]1NCc1cccs1)C2(C)C (single isomer, unassigned)	Active	Active		6.42	
C[C@@H]1C2CC(C[C@H]1NCc1ccoc1)C2(C)C (single isomer, unassigned)				60.5	
C[C@@H]1C2CC(C[C@H]1NCc1cc(C3CC3)cs1)C2(C)C (single isomer, unassigned)	Active	Active		6.68	
C[C@@H]1C2CC(C[C@H]1NCc1cc(Br)cs1)C2(C)C (single isomer, unassigned)	Active	Active		5.16	
CCCCc1ccsc1CN[C@@H]1CC2CC([C@H]1C)C2(C)C (single isomer, unassigned)	Active	Active		10.3	
CCCCc1csc(CN[C@@H]2CC3CC([C@H]2C)C3(C)C)c1 (single isomer, unassigned)				0.46	
C=C(C)c1csc(CN[C@@H]2CC3CC([C@H]2C)C3(C)C)c1 (single isomer, unassigned)			inactive		
C=Cc1csc(CN[C@@H]2CC3CC([C@H]2C)C3(C)C)c1 (single isomer, unassigned)	Active	Active	inactive		
CCCc1ccsc1CN[C@@H]1CC2CC([C@H]1C)C2(C)C (single isomer, unassigned)	Active	Active	inactive		
CCCc1csc(CN[C@@H]2CC3CC([C@H]2C)C3(C)C)c1 (single isomer, unassigned)	Active	Active	inactive		
CCOc1ccsc1CN[C@@H]1CC2CC([C@H]1C)C2(C)C (single isomer, unassigned)	Active	Active	inactive		
CCc1ccc(CN[C@@H]2CC3CC([C@H]2C)C3(C)C)s1 (single isomer, unassigned)			inactive		
CCc1ccsc1CN[C@@H]1CC2CC([C@H]1C)C2(C)C (single isomer, unassigned)	Active	Active	inactive		
CCc1csc(CN[C@@H]2CC3CC([C@H]2C)C3(C)C)c1 (single isomer, unassigned)			inactive		

Structure (SMILES)	Activity (Influenza A virus [1])	Activity (Influenza A virus [2])	inhibition (Influenza A virus [3])	EC50 (Influenza A virus [4]) [µM]	further results
CSc1ccc(CN[C@@H]2CC3CC([C@H]2C)C3(C)C)s1 (single isomer, unassigned)	Active	Active	inactive		
C[C@@H]1C2CC(C[C@H]1NCc1cc(-c3ccccc3)cs1)C2(C)C (single isomer, unassigned)			inactive		
C[C@@H]1C2CC(C[C@H]1NCc1cc(-c3ccsc3)cs1)C2(C)C (single isomer, unassigned)			inactive		
C[C@@H]1C2CC(C[C@H]1NCc1cc(C3CCCC3)cs1)C2(C)C (single isomer, unassigned)			inactive		
C[C@@H]1C2CC(C[C@H]1NCc1cc(C3CCCCC3)cs1)C2(C)C (single isomer, unassigned)			inactive		
C[C@@H]1C2CC(C[C@H]1NCc1ccc(-c3ccc(Br)s3)s1)C2(C)C (single isomer, unassigned)			inactive		
C[C@@H]1C2CC(C[C@H]1NCc1ccc(Br)s1)C2(C)C (single isomer, unassigned)			inactive		
C[C@@H]1C2CC(C[C@H]1NCc1ccc(C(C)(C)C)s1)C2(C)C (single isomer, unassigned)			inactive		
C[C@@H]1C2CC(C[C@H]1NCc1ccc(Cl)s1)C2(C)C (single isomer, unassigned)			inactive		
C[C@@H]1C2CC(C[C@H]1NCc1ccco1)C2(C)C (single isomer, unassigned)			inactive		
C[C@@H]1C2CC(C[C@H]1NCc1cnccn1)C2(C)C (single isomer, unassigned)			inactive		
C[C@@H]1C2CC(C[C@H]1NCc1cncnc1)C2(C)C (single isomer, unassigned)			inactive		
C[C@@H]1C2CC(C[C@H]1NCc1sccc1-c1ccccc1)C2(C)C (single isomer, unassigned)			inactive		
C[C@@H]1C2CC(C[C@H]1NCc1sccc1-c1ccsc1)C2(C)C (single isomer, unassigned)			inactive		
C[C@@H]1C2CC(C[C@H]1NCc1sccc1Br)C2(C)C (single isomer, unassigned)	Active	Active	inactive		
C[C@@H]1C2CC(C[C@H]1NCc1sccc1C1CCCCC1)C2(C)C (single isomer, unassigned)			inactive		
Cc1ccc(CN[C@@H]2CC3CC([C@H]2C)C3(C)C)s1 (single isomer, unassigned)	Active	Active	inactive		
Cc1n[nH]cc1CN[C@@H]1CC2CC([C@H]1C)C2(C)C (single isomer, unassigned)			inactive		
NC12CC3CC(CC(C3)C1)C2 [AMANTADINE]				> 100	EC50 (Influenza A virus [5]): > 100 µM; EC50 (Influenza A virus [6]): > 100 µM; EC50 (Influenza A virus [7]): 1 µM
CCOC(=O)C1=C[C@@H](OC(CC)CC)[C@H](NC(C)=O)[C@@H](N)C1 [OSELTAMIVIR]					EC50 (Influenza A virus [5]): 0.4 µM; EC50 (Influenza A virus [8]): > 10 µM; EC50 (Influenza A virus [9]): 2.67 µM; EC50 (Influenza A virus [6]): 0.13 µM; EC50 (H3N2 subtype): 0.99 µM; EC50 (Influenza A virus [7]): 2.3 µM
